Source: ChEMBL document CHEMBL1151304, “Preparation and cytotoxic effect of ceanothic acid derivatives” (J Nat Prod, 1998)
Values after ≈ are worked out from the molar mass of the structure shown.

Legend:
OVCAR-3 [1] = assay: Cytotoxicity against human OVCAR-3 cells assessed as cell survival after 48 hrs by MTT assay relative to control; assay type: functional; set-up: concentration or dose not given beside the values
Procedure, shortened: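 OVCAR-3 (human ovarian adenocarcinoma) cells were kept in RPMI 1640 with 10% heat-inactivated FCS, streptomycin, penicillin and 2 mM glutamine at 37 °C under 5% CO₂. They were seeded at 2 × 10⁴ cells/well and grown 24 h. The medium was then swapped for one holding compound and 2% FCS for 48 h. MTT (5 mg/mL stock in PBS) went on for 4 h in serum-free medium, then SDS/DMF lysis overnight, and absorbance was read at 570 nm.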

[2] = Cytotoxicity against human FS5 cells assessed as cell survival after 48 hrs by MTT assay relative to control; assay type: cell-based; set-up: concentration or dose not given beside the values; settings: read-out: Survival
Procedure, shortened: (§1)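 FS-5 foreskin fibroblasts and HeLa cervical carcinoma cells were grown in DMEM with 10% heat-inactivated FCS, antibiotics and glutamine at 37 °C under 5% CO₂. They were seeded at 2 × 10⁴ cells/well and held 24 h, then exposed for 48 h to compound in medium with 2% FCS. MTT (5 mg/mL stock in PBS) went on for 4 h, then SDS/DMF lysis overnight, and A570 was read.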

HeLa [3] = assay: Cytotoxicity against human HeLa cells assessed as cell survival after 48 hrs by MTT assay relative to control; assay type: functional; set-up: concentration or dose not given beside the values; procedure, shortened: as §1
[4] = Cytotoxicity against human FS5 cells after 48 hrs by MTT assay; assay type: cell-based; settings: FS5, 48 h
Procedure, shortened: (§2)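 FS-5 foreskin fibroblasts and HeLa cervical carcinoma cells grown in DMEM with 10% heat-inactivated FCS, penicillin, streptomycin, glutamine (37 °C, 5% CO2). Seeded at 2 × 10⁴ cells/well and left 24 h, then exposed 48 h to compounds in medium with 2% FCS. Washed, MTT added for 4 h at 37 °C, lysed overnight in SDS/DMF, A570 read.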

OVCAR-3 [5] = assay: Cytotoxicity against human OVCAR-3 cells after 48 hrs by MTT assay; assay type: functional, cell-based; settings: OVCAR-3, 48 h
Procedure, shortened: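 OVCAR-3 ovarian adenocarcinoma cells kept in RPMI 1640 with 10% heat-inactivated FCS, 100 µg/mL streptomycin, 100 IU/mL penicillin, 2 mM glutamine at 37 °C, 5% CO2. Plated at 2 × 10⁴ cells/well and cultured 24 h, then treated 48 h in 2% FCS medium. After washing, MTT incubation 4 h, overnight lysis in 20% SDS/50% DMF, absorbance at 570 nm.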

HeLa [6] = assay: Cytotoxicity against human HeLa cells after 48 hrs by MTT assay; assay type: functional, cell-based; procedure, shortened: as §2
[7] = Cytotoxicity against human FS5 cells assessed as cell survival at 10 ug/ml after 48 hrs by MTT assay relative to control; assay type: cell-based; settings: read-out: Survival
HeLa [8] = assay: Cytotoxicity against human HeLa cells assessed as cell survival at 10 ug/ml after 48 hrs by MTT assay relative to control; assay type: functional; settings: read-out: Survival
OVCAR-3 [9] = assay: Cytotoxicity against human OVCAR-3 cells assessed as cell survival at 10 ug/ml after 48 hrs by MTT assay relative to control; assay type: functional; settings: OVCAR-3, 48 h, read-out: Survival

SMILES | Survival (OVCAR-3 [1]) [%] | viability at 48 h [2] [%] | Survival (HeLa [3]) [%] | IC50 [4] [µg/mL] | IC50 (OVCAR-3 [5]) [µg/mL] | IC50 (HeLa [6]) [µg/mL] | viability at 48 h, 10 ug/ml [7] [%] | viability at 10 µg/mL (HeLa [8]) [%] | viability at 10 µg/mL (OVCAR-3 [9]) [%]
C=C(C)[C@@H]1CC[C@]2(C(=O)O)CC[C@]3(C)[C@H](CC[C@@H]4[C@@]5(C)CCC(C)(C)[C@@H]5CC[C@]43C)[C@@H]12 | 55 | 85 | 48 | – | – | – | – | – | –
C=C(C)[C@@H]1CC[C@]2(C(=O)O)CC[C@]3(C)[C@H](CC[C@@H]4[C@@]5(C)C=CC(C)(C)[C@@H]5CC[C@]43C)[C@@H]12 | 0 | 33 | 17 | 22.7 (≈ 53.5 µM) | 3.5 (≈ 8.24 µM) | 7.1 (≈ 16.7 µM) | – | – | –
C=C(C)[C@@H]1CC[C@]2(C(=O)O)CC[C@]3(C)[C@H](CC[C@@H]4[C@@]5(C)CC(=O)C(C)(C)[C@@H]5CC[C@]43C)[C@@H]12 | 0 | 16 | 4 | 11.3 (≈ 25.6 µM) | 2.8 (≈ 6.35 µM) | 6.6 (≈ 15 µM) | – | – | –
C=C(C)[C@@H]1CC[C@]2(C(=O)O)CC[C@]3(C)[C@H](CC[C@@H]4[C@@]5(C)[C@@H](C(=O)O)[C@H](O)C(C)(C)[C@@H]5CC[C@]43C)[C@@H]12 [CEANOTHIC ACID] | 68 | 81 | 65 | – | – | – | – | – | –
COc1cccc2c1C(=O)c1c(O)c3c(c(O)c1C2=O)C[C@@](O)(C(=O)CO)C[C@@H]3O[C@H]1C[C@H](N)[C@H](O)[C@H](C)O1 [DOXORUBICIN] | – | – | – | – | – | – | 56 | 19 | 21
C=C(C)[C@@H]1CC[C@]2(C(=O)O)CC[C@]3(C)[C@H](CC[C@@H]4[C@@]5(C)C(C(=O)O)=CC(C)(C)[C@@H]5CC[C@]43C)[C@@H]12 | 51 | 87 | 50 | – | – | – | – | – | –
C=C(C)[C@@H]1CC[C@]2(C(=O)O)CC[C@]3(C)[C@H](CC[C@@H]4[C@@]5(C)[C@@H](CO)[C@H](O)C(C)(C)[C@@H]5CC[C@]43C)[C@@H]12 | 25 | 43 | 22 | – | – | – | – | – | –
C=C(C)[C@@H]1CC[C@]2(C(=O)O)CC[C@]3(C)[C@H](CC[C@@H]4[C@@]5(C)CC[C@H](O)C(C)(C)[C@@H]5CC[C@]43C)[C@@H]12 [BETULINIC ACID] | 0 | 39 | 25 | 20.7 (≈ 45.3 µM) | 0.9 (≈ 1.97 µM) | 0.8 (≈ 1.75 µM) | – | – | –
C=C(C)[C@@H]1CC[C@]2(C(=O)O)CC[C@]3(C)[C@H](CC[C@@H]4[C@@]5(C)C[C@H](O)C(C)(C)[C@@H]5CC[C@]43C)[C@@H]12 | 0 | 67 | 18 | 29.6 (≈ 66.9 µM) | 4.7 (≈ 10.6 µM) | 9.1 (≈ 20.6 µM) | – | – | –
